Measurements collected from several papers.
Each line is one published result; the experiments were not run side by side. pEC50, pIC50: −log10 of the molar value.

Cc1ccc(-c2nc3ccc(C)cn3c2CC(=O)N(C)C)cc1 — MIC (Mycobacteroides chelonae; microbial growth; 72 h): > 50 µM
O=c1c2ccccc2nc(/C=C/c2ccc([N+](=O)[O-])cc2)n1-c1ccccc1O — MIC (Enterococcus faecium; microbial growth; broth dilution; NCTC7171): > 128 µg/mL
COC(=O)c1cc(-c2cccc(NC(=O)Nc3cccc(F)c3)c2)on1 — MIC (Mycobacteroides chelonae; microbial growth; broth dilution; ATCC35752; 48 h): > 64 µg/mL
O=C(O)c1cc(Cl)ccc1-c1ccc(Cl)cc1C(=O)Nc1ccc2c(c1)Cc1ccccc1-2 — pEC50 (Trypanosoma brucei; parasite growth; resazurin; 72 h): 4.55
O=C(NOC[C@H](O)CO)c1ccc(F)c(F)c1Nc1ccc(I)cc1F — pIC50 (MB002; cell growth or viability; 7 days): < 5.00
C#Cc1ccc(/C=C/c2nc3ccccc3c(=O)n2-c2cccc(O)c2)cc1 — MIC (Enterococcus faecium; microbial growth; broth dilution; NCTC7171): 32 µg/mL
COC(=O)c1cc(-c2cccc(NC(=S)NC3CCCCC3)c2)on1 — MIC (Mycobacteroides chelonae; microbial growth; broth dilution; ATCC35752; 48 h): > 64 µg/mL
O=C1[O][Pt]2([NH][C@@H]3CCCC[C@H]3[NH]2)[O]C1=O — pIC50 (HD-MB03; cell growth or viability; 7 days): 5.63
O=c1c2ccccc2nc(/C=C/c2ccco2)n1-c1cccc(O)c1 — MIC (Enterococcus faecium; microbial growth; broth dilution; NCTC7171): > 128 µg/mL
COC(=O)c1cc(-c2cccc(NC(=O)Nc3ccccc3F)c2)on1 — MIC (Mycobacteroides chelonae; microbial growth; broth dilution; ATCC35752; 48 h): > 64 µg/mL
O=C(O)c1ccc(/C=C/c2nc3ccccc3c(=O)n2-c2cccc(O)c2)cc1 — MIC (Enterococcus faecium; microbial growth; broth dilution; NCTC7171): 64 µg/mL
COc1cc(C(=O)NC2CCN(C)CC2)c(F)cc1Nc1ncc2c(n1)N(C1CCCC1)CC(F)(F)C(=O)N2C — pIC50 (MB002; cell growth or viability; 7 days): 7.87
